Source: PubChem
CHO parental Ca: ATP-evoked calcium signal inhibitors, parental CHO, primary screen, counter-screen for OX1R antagonist project, cell-based, fluorescence, Fluo-8 calcium dye | parental CHO-K1, ATP-induced calcium, Fluo-8 fluorescence | inhibition, % at 5.6 µM | actives 0.63% (n = 330,000) | AID 463079, 2010;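 active means inhibition above that plate's mean sample inhibition plus 3 SD, cut at about 26% in these data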;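 further: 0% = ATP-challenged DMSO wells and 100% = DMSO wells without ATP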
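Assay system: parental CHO cells; Read-out basis: percent inhibition of ATP-evoked calcium rise, normalized to controls; Benchmarks: ATP and no-ATP DMSO wells; Compound dosing: single nominal dose of 5.6 µM per compound; Signal: Fluo-8 calcium dye fluorescence; Also added: ATP as calcium-mobilizing challenge; Repeats: singlicate.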
OX1R antag-1: OX1R (HCRTR1) antagonists, primary screen, fluorescence, CHO/OX1R cells, Fluo-8 calcium, orexin A; inhibition, % at 5 µM; Fluo-8 calcium fluorescence; actives 0.43% (n = 330,000); Orexin/Hypocretin receptor type 1 (Homo sapiens), O43613;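 active means inhibition above its plate's threshold, mean inhibition of all tested compounds on the plate plus 3 SD, cut at about 37% in these data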;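 further: 0% = orexin A challenge wells and 100% = SB-334867-A antagonist wells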
GPR7 antag: GPR7 receptor antagonists, primary screen, cell-based, fluorescence, single concentration; Neuropeptides B/W receptor type 1 (Homo sapiens), P48145; GPR7-expressing cells, fluorescence antagonist assay; inhibition, % at 4.4 µM; actives 1.1% (n = 290,000); AID 1861, 2009; in the data active means inhibition above about 16%, passing the limit was not always enough;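 further: cells stimulated with the agonist NPW; 0% = agonist with vehicle and 100% = vehicle without agonist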
Target sequence (P48145 whole entry, looked up): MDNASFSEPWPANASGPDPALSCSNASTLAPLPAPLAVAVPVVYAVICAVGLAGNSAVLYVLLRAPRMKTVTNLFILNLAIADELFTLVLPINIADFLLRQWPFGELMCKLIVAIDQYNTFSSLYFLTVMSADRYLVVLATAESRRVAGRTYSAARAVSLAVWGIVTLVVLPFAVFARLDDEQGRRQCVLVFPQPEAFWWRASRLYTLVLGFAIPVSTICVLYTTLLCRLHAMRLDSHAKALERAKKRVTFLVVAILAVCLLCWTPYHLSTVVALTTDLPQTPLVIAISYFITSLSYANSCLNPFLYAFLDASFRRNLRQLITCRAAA
TAAR1 antag: human TAAR1 antagonists, primary screen, Fluo-8 calcium fluorescence, CHO RD-HGA16 cells; antagonist; inhibition, % at 3 µM; Trace amine-associated receptor 1 (Homo sapiens), Q96RJ0; AID 624466, 2012; actives 1.5% (n = 360,000);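 active means inhibition above a per-plate cutoff, the mean inhibition of test compounds on that plate plus 3 SD, cut at about 49% in these data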;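 further: 0% = DMSO plus EC80 beta-PEA response and 100% = DMSO alone without agonist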
Target sequence (Q96RJ0 whole entry, looked up): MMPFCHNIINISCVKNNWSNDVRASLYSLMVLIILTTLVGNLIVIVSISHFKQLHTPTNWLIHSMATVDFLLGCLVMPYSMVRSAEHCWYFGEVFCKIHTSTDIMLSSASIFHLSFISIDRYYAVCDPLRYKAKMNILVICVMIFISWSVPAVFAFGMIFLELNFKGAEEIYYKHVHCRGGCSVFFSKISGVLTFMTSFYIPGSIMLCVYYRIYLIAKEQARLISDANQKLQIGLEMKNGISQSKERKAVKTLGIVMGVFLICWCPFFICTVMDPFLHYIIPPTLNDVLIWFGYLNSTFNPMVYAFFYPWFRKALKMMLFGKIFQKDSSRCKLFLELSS
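Test system: CHO RD-HGA16 cells bearing hTAAR1 | Reagent: β-PEA, EC80 | Compound dosing: 3 µM, single point | Schedule: Dye loading 75 min at 37 °C, then 30 min room temperature | Signal: Calcium fluorescence with Fluo-8 | Evaluation: Percent inhibition of PEA-evoked calcium signal, max/basal emission ratio | Control set: DMSO-only wells and EC80 β-PEA-stimulated wells | Repeats: Singlicate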
OX1R antag-2: antagonists of human orexin 1 receptor (OX1R); Orexin/Hypocretin receptor type 1 (Homo sapiens), O43613; OX1R-expressing cells, FRET antagonist read-out; inhibition, % at 6.6 µM; actives 1.8% (n = 330,000); in the data active means inhibition mostly above about 38%, no sharp cut-off; inactive means mostly below about 40%;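 further: 0% = agonist challenge alone and 100% = reference antagonist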
TAAR1 ag: human TAAR1 agonists, primary screen, Fluo-8 calcium fluorescence, CHO RD-HGA16 cells | activation, % at 3 µM | vehicle wells 0%, saturating PEA agonist 100% | actives 0.99% (n = 360,000);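 active means activation above the mean activation of all test compounds in the run plus 3 SD, cut at about 38% in these data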
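System: CHO-derived RD-HGA16 cells with stable Gα16 and human TAAR1 / Times: 17-24 h plating, Fluo-8 75 min 37 °C, 30 min RT / Technique: calcium-sensitive Fluo-8 signal, excitation 470-495, emission 515-575 nm / Measure: % activation relative to PEA EC100 response / Benchmarks: DMSO and PEA EC100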
* hit, by the source's call. Compounds with a hit are over-represented: about 4.5% of the library has one in this group of screens.

For Cc1ccc2nc(SCc3nc4c(cnn4-c4ccccc4)c(=O)[nH]3)[nH]c2c1 the results were CHO parental Ca 39.0*, OX1R antag-1 80.3*, GPR7 antag 6.2, TAAR1 antag 43.8, OX1R antag-2 89.5* and TAAR1 ag 12.6.
CCCN1CCCCC(NC(C)=O)C1=O (stereo unspecified) was read as TAAR1 antag -16.0 and TAAR1 ag 1.4.
FC(F)(F)c1nc(N2CCCC2)ncc1-c1nnnn1-c1ccc(Cl)cc1 was read as CHO parental Ca 47.3*, OX1R antag-1 60.5*, GPR7 antag -6.5, TAAR1 antag 6.1, OX1R antag-2 50.1 and TAAR1 ag 12.0.
Cc1c(NC(=O)C2CCCN2S(=O)(=O)c2cccc3nsnc23)cccc1C(=O)O (stereo unspecified) was read as CHO parental Ca -10.4, OX1R antag-1 -13.0, GPR7 antag -1.6, TAAR1 antag 11.8, OX1R antag-2 48.2* and TAAR1 ag -0.1.
For CN(Cc1ccccc1)C(=O)c1cccc(NC(=O)Cc2ccc(NC(=O)C3CCCN(S(=O)(=O)c4cccc([N+](=O)[O-])c4)C3)cc2)c1 (stereo unspecified) the results were TAAR1 antag -11.2 and TAAR1 ag 0.3.
For CC(=O)Nc1ccc(Nc2ncnc3c2cnn3-c2ccccc2)cc1 the results were CHO parental Ca -9.6, OX1R antag-1 1.3, GPR7 antag 0.4, TAAR1 antag 27.4, OX1R antag-2 12.4 and TAAR1 ag 37.6*.
`CCO[C@@H]1OC(C(=O)NCc2ccccc2)=C[C@H](c2csc3ccccc23)[C@H]1CCCO` gave CHO parental Ca 2.4, OX1R antag-1 9.6, GPR7 antag 11.0, TAAR1 antag 54.2*, OX1R antag-2 29.6 and TAAR1 ag 24.7.
COc1ccc(N2CCN(C(=O)c3cc(N4C(=O)C5C6CCC(C6)C5C4=O)ccc3Cl)CC2)cc1 (stereo unspecified) was read as CHO parental Ca -18.6, OX1R antag-1 -23.5, GPR7 antag 19.8*, TAAR1 antag 5.9, OX1R antag-2 14.6 and TAAR1 ag 12.1.
`CCOc1ccc2ccccc2c1C(=O)N1CCN(c2ccccc2)CC1` gave CHO parental Ca -16.5, OX1R antag-1 -38.0, GPR7 antag 19.8*, TAAR1 antag -0.6, OX1R antag-2 21.1 and TAAR1 ag 11.0.
COC(=O)c1ccccc1NC(=O)CN1C(=O)CSC1=O was read as CHO parental Ca -6.4, OX1R antag-1 -17.3, GPR7 antag -2.4, TAAR1 antag 1.1, OX1R antag-2 34.6 and TAAR1 ag 7.1.
CC1CCCC(NC(=O)CSc2ccc(F)cc2)C1C (stereo unspecified) was read as CHO parental Ca 0.9, OX1R antag-1 -36.5, GPR7 antag 3.4, TAAR1 antag 4.6, OX1R antag-2 -1.6 and TAAR1 ag 0.8.
For CC(=O)Nc1nc2nc(-c3ccccc3)cc(-c3ccccc3)n2n1 the results were CHO parental Ca -15.2, OX1R antag-1 -30.4, GPR7 antag 2.8, TAAR1 antag 12.3, OX1R antag-2 27.6 and TAAR1 ag 5.0.
`O=C(N/N=C/c1ccc([N+](=O)[O-])o1)c1ccc(NS(=O)(=O)c2cccs2)cc1` gave CHO parental Ca -11.4, OX1R antag-1 13.3, GPR7 antag -10.2, TAAR1 antag -23.1, OX1R antag-2 45.0* and TAAR1 ag -0.1.
`CC1CCC(C(C)C)C(OC(=O)Cn2c(-c3ccc(F)cc3)[n+](C)c3ccccc32)C1` (stereo unspecified) gave CHO parental Ca 13.6, OX1R antag-1 -4.6, GPR7 antag 54.0*, TAAR1 antag -2.2, OX1R antag-2 14.7 and TAAR1 ag 2.6.
For Cc1nc2ccccc2c(N)c1C(=O)/C=C/c1ccccc1 the results were CHO parental Ca -5.5, OX1R antag-1 -15.1, GPR7 antag -12.3, TAAR1 antag 7.8, OX1R antag-2 27.9 and TAAR1 ag 40.9*.
`O=C(CCCn1c(=O)c2cccn2c2cccnc21)NCc1cccc(Br)c1` gave CHO parental Ca -4.9, OX1R antag-1 -1.8, GPR7 antag 18.6, TAAR1 antag 26.1, OX1R antag-2 31.1 and TAAR1 ag 3.7.
For COc1ccccc1NC(=O)c1ccc(NC(=O)c2ccco2)cc1 the results were CHO parental Ca -13.9, OX1R antag-1 -17.1, GPR7 antag 17.9, TAAR1 antag 3.8, OX1R antag-2 9.6 and TAAR1 ag 4.6.
For CCOC(=O)c1ccc(NC(=O)c2ccc(NC(=O)c3ccccc3)cc2)cc1 the results were CHO parental Ca -9.5, OX1R antag-1 -21.1, GPR7 antag -12.2, TAAR1 antag 16.6, OX1R antag-2 9.8 and TAAR1 ag -2.0.
CCCCN(CC)CCNC(=O)C1CCCN(S(=O)(=O)c2cccc3nsnc23)C1 (stereo unspecified) was read as CHO parental Ca -18.6, OX1R antag-1 -21.8, GPR7 antag -10.3, TAAR1 antag -2.8, OX1R antag-2 36.9 and TAAR1 ag -1.1.
`CCN1CCN(c2nc3ccccc3nc2NS(=O)(=O)c2ccc(NC(C)=O)cc2)CC1` gave CHO parental Ca 10.6, OX1R antag-1 -4.4, GPR7 antag -15.6, TAAR1 antag -25.1, OX1R antag-2 13.0 and TAAR1 ag 2.3.
`CCn1c(SCC(=O)N(C)CC(=O)Nc2cccc(OC)c2)nnc1-c1ccco1` gave CHO parental Ca -8.9, OX1R antag-1 -10.8, TAAR1 antag -6.3, OX1R antag-2 40.3* and TAAR1 ag 1.0.
`O=C(CNC(=O)c1cccc(F)c1)N/N=C/c1ccc([N+](=O)[O-])s1` gave CHO parental Ca -4.9, OX1R antag-1 -8.5, GPR7 antag 5.0, TAAR1 antag -30.6, OX1R antag-2 49.5* and TAAR1 ag 3.1.
Screening O=C(CN1CCN(c2ccc([N+](=O)[O-])cc2Cl)CC1)N1CCOCC1 returned CHO parental Ca -19.6, OX1R antag-1 -13.7, GPR7 antag 3.4, TAAR1 antag -11.9, OX1R antag-2 25.3 and TAAR1 ag 1.3.
For Cc1ccc(N(C(=O)CNC(=O)c2ccco2)C(C(=O)NC2CCCCC2)c2ccncc2)c(C)c1 (stereo unspecified) the results were CHO parental Ca -21.0, OX1R antag-1 6.0, GPR7 antag -5.9, TAAR1 antag -12.9, OX1R antag-2 12.8 and TAAR1 ag 0.5.
CN(CC(O)Cn1c2ccccc2c2ccccc21)S(C)(=O)=O (stereo unspecified) was read as CHO parental Ca -3.0, OX1R antag-1 6.9, GPR7 antag 0.4, TAAR1 antag 1.1, OX1R antag-2 -5.0 and TAAR1 ag 6.5.
CCOC(=O)c1cc(=O)c2c([N+](=O)[O-])ccc(OC)c2o1 was read as CHO parental Ca -6.9, OX1R antag-1 12.2, GPR7 antag -3.0, TAAR1 antag -8.2, OX1R antag-2 69.8* and TAAR1 ag 0.2.
